Bioassay records as filed in PubChem.
A selection: hits, their analogues and other compounds. The true share with any hit is near 2.2%.
M5 PAM – human M5 muscarinic receptor positive allosteric modulators, primary screen, CHO-K1 cells, Fluo-8 calcium fluorescence; activation, % at 3 µM; AID 624038, 2012; Muscarinic acetylcholine receptor M5 (Homo sapiens), P08912; CHO-K1 hM5, ACh EC20 PAM; 0% = ACh EC20, 100% = ACh EC100; actives 0.3% (n = 360,000);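 active = activation above the run cutoff, the mean activation of all test compounds plus 3 SD, cut at about 18% in these data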
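System – CHO-K1 hM5 cells · Compound – 3 µM, single dose · Incubation – compound preincubation 140 s before EC20 acetylcholine addition · Technique – Fluo-8 calcium fluorescence · Measure – Max/basal fluorescence ratio as % of EC20–EC100 ACh window · Benchmarks – low control EC20 acetylcholine (0%), high control EC100 acetylcholine (100%) · Replication – singlicate, one well per test compound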
M1 antag – human M1 muscarinic receptor antagonists, primary screen, CHO-K1 cells, Fluo-8 calcium fluorescence, 1536-well; CHO-K1 hM1, ACh EC80 antagonist; inhibition, % at 3 µM; actives 1.3% (n = 360,000);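 active = percent inhibition above its own plate's cutoff, namely the mean of that plate's compound wells plus 3 SD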;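 also: peak over basal fluorescence ratio during 140 s after agonist addition; 0% = ACh EC80 plus DMSO and 100% = DMSO alone without agonist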
Target sequence (P11229 whole entry, looked up): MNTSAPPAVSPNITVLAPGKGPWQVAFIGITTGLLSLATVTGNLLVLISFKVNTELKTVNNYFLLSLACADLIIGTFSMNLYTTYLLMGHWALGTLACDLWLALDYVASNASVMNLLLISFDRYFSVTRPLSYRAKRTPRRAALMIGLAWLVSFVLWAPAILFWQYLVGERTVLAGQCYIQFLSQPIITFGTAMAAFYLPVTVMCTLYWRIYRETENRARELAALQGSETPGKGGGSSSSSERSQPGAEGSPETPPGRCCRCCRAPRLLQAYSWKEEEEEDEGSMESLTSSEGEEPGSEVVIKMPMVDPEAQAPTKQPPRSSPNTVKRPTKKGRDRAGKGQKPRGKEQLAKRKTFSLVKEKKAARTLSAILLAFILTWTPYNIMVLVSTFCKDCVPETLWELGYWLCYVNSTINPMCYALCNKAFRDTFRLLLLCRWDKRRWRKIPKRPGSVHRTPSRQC
CHRM5 agonist – human M5 muscarinic receptor agonists, primary screen, CHO-K1 cells, Fluo-8 calcium fluorescence; activation, % at 3 µM; CHO-K1 hM5 cells; 0% DMSO wells, 100% maximal acetylcholine response; Muscarinic acetylcholine receptor M5 (Homo sapiens), P08912; actives 0.19% (n = 360,000);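 active = activation above the run's mean over test compounds plus 3 SD, cut at about 23% in these data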;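 also: signal is peak over basal fluorescence ratio across the kinetic read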
M5 antag – human M5 muscarinic receptor antagonists, primary screen, CHO cells, Fluo-8 calcium fluorescence. Muscarinic acetylcholine receptor M5 (Homo sapiens), P08912. CHO-hM5 cells, ACh EC80. inhibition, % at 3 µM. actives 0.59% (n = 360,000);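 active = inhibition above a per-plate cutoff, the mean of that plate's test compounds plus 3 SD, cut at about 27% in these data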;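 also: 0% = acetylcholine EC80 with DMSO and 100% = DMSO without agonist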
M1 ag – human M1 muscarinic receptor agonists, primary screen, Fluo-8 calcium fluorescence, CHO-K1 cells, HTS. Muscarinic acetylcholine receptor M1 (Homo sapiens), P11229. CHO-K1 hM1, agonist mode; 0% DMSO, 100% acetylcholine EC100. activation, % at 3 µM. actives 0.33% (n = 360,000);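 active = activation above the run's mean compound activation plus 3 SD, cut at about 16% in these data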;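 also: peak over basal fluorescence ratio within a 140 s kinetic read after compound addition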
M1 PAM – human M1 muscarinic receptor positive allosteric modulators, primary screen, CHO-K1 cells, Fluo-8 calcium fluorescence, 1536-well | Muscarinic acetylcholine receptor M1 (Homo sapiens), P11229 | CHO-K1 hM1, ACh EC20; 0% = ACh EC20, 100% = maximal ACh | activation, % at 3 µM | actives 0.088% (n = 360,000); in the data active = activation above about 19%, passing the limit was not always enough
The depositor's hits bear a star; . = no result shown.

SMILES	M5 PAM	M1 antag	CHRM5 agonist	M5 antag	M1 ag	M1 PAM
CCc1nc2ccc(C(=O)N(C)CCCN(C)C)cn2c1N(C)Cc1cc2ccccc2s1	-2.0	38.4*	-10.6	3.9	-7.9	-26.4
OCC1(CCc2ccccc2)CCCN(C/C=C/c2ccccc2)C1 (stereo unspecified)	-10.6	34.7*	-0.3	7.4	-9.0	-24.9
O=C(Nc1cccnc1)c1ccc(Cl)c(S(=O)(=O)N2CCOCC2)c1	-4.9	-3.8	-1.2	11.0	0.8	-1.6
COc1cc(C(=O)NNC(=O)/C=C/c2ccccc2)cc(OC)c1OC	0.8	-12.6	0.6	4.1	-1.6	7.2
CCCC(O)(CCN1CCOCC1)c1ccc(Cl)cc1 (stereo unspecified)	-30.4	44.7*	-19.0	19.0	-6.3	-23.0
Cc1nnc(SCCn2c(N3CCCC(C)C3)nc3c2c(=O)[nH]c(=O)n3C)s1 (stereo unspecified)	19.5*	0.0	3.3	-14.9	-5.0	11.0
O=C(c1ccncc1)N1N=C(c2ccc(Br)cc2)CC1c1ccccc1O (stereo unspecified)	-8.9	14.3	-3.4	32.5*	-1.4	-8.6
CC[n+]1c(C)sc2c(C)cc(C)cc21	26.8*	-25.7	13.6	-6.4	-2.0	7.2
O=C(NNC(=S)Nc1cccc(C(F)(F)F)c1)c1cccc(Cl)c1	-21.8	18.3	3.9	45.7*	-0.4	-15.9
CC1(C)C[C@H]2C3=CCC4[C@@]5(C)CC[C@H](O[C@@H]6O[C@H](C(=O)O)[C@@H](O)[C@H](O)[C@H]6O)[C@@](C)(CO)C5CC[C@@]4(C)[C@]3(C)C[C@H](O)[C@@]2(CO)[C@@H](O)[C@@H]1O (stereo partly specified)	-0.9	-3.8	0.3	14.8	-4.1	9.3
CCCCOc1ccc(C(=O)NCC(=O)N2CCN(Cc3ccc4c(c3)OCO4)CC2)cc1	-0.7	29.6*	0.7	4.3	-6.2	-15.7
O=C(NNC(=S)Nc1cccc(C(F)(F)F)c1)c1ccccc1Cl	-12.8	0.9	3.9	4.6	2.4	-10.8
N#CCCn1nc(-c2ccccc2)cc1Nc1ccccc1NC(=O)c1cccs1	21.5*	3.4	-2.5	-13.8	-1.3	-0.4
Cc1ccc2c(c1)N(CC(=O)NCc1cccs1)C(=O)CO2	-2.3	-1.7	-0.2	-8.7	-3.1	4.6
COc1cccc(C(=O)N(C)Cc2c(C)nn(C3CCS(=O)(=O)C3)c2C)c1 (stereo unspecified)	9.9	8.2	1.7	2.4	0.4	1.9
O=C(CN1C(=O)NC(c2ccccc2)(c2ccccc2)C1=O)NCc1ccco1	-7.8	-9.1	-0.5	23.1	-1.0	9.0
CCOc1ccc(OCC(O)CN2CCc3ccccc3C2)cc1 (stereo unspecified)	-4.7	-7.0	-5.1	7.3	-9.4	1.5
Cc1ccc(C2(c3ccccc3)NC(=O)N(CC(=O)NCc3ccco3)C2=O)cc1C (stereo unspecified)	18.1*	-3.0	-9.7	-10.6	-8.2	3.6
O=S(=O)(Nc1ccc2c(c1)OCO2)c1cccs1	33.6*	-3.9	-2.0	20.7	-1.0	5.2
Cc1cc(C)n2c(Nc3ccc4c(c3)OCCO4)c(CCc3ccccc3)nc2n1	1.7	.	5.0	-6.5	.	.
O=C(CNC(=O)c1ccco1)OCC(=O)c1ccc(Cl)cc1Cl	8.2	-14.4	2.4	0.3	0.2	11.1
CCCNC(=O)C12CCC(C)(c3nc4cc(C)c(C)cc4nc31)C2(C)C (stereo unspecified)	25.5*	-13.3	12.5	-3.3	3.5	9.4
CCOc1cc2c(cc1C(C)(C)C)NC(=O)CS2	5.0	-11.3	-7.4	-4.6	-5.6	5.4
O=C(c1ccc(F)cc1)N1CCCN(c2nc(-c3ccccc3)ns2)CC1	19.6*	-11.4	6.3	-12.9	3.5	17.3
COc1ccc(-c2cc(C(=O)N3CCN(c4ncccn4)CC3)c3ccccc3n2)c(OC)c1	-17.2	29.9	4.4	20.2	-1.1	-15.2
SMILES	M5 PAM	M1 antag	CHRM5 agonist	M5 antag	M1 ag	M1 PAM
Cc1ccc(C(=O)O)cc1NC(=S)NC(=O)c1ccc([N+](=O)[O-])c(C)c1	-7.3	-3.9	-2.1	2.7	-2.0	10.4
CC1=NN(C(=S)Nc2ccccc2)C(C)(C)C1	18.8*	-16.7	-2.8	10.2	-4.3	13.7
CCCc1cnc(Nc2nc(C(N)Cc3ccc(C(F)(F)F)cc3)cs2)nc1 (stereo unspecified)	5.4	14.0	4.5	4.9	18.3*	4.2
CCCC(O)(CCN1CCOCC1)c1ccc(Br)cc1 (stereo unspecified)	-18.5	78.3*	-6.9	19.0	-7.1	-27.9
Cc1noc(C)c1CCC(=O)NC1CCCN(Cc2ccc(CC(C)C)cc2)C1 (stereo unspecified)	-0.8	54.1*	-5.6	-4.2	-4.9	-22.3
O=C(Nc1ccc(Br)c(C(F)(F)F)c1)c1ccc(C(F)(F)F)cc1	-34.0	63.4*	-3.7	30.9*	-0.3	-23.2
Cc1cc(C)c[n+](CC(=O)c2ccc(-c3ccccc3)cc2)c1	4.4	35.6*	-5.7	-3.2	-14.0	-23.4
CC(C)Cc1ccc(-c2cc(=O)[nH][nH]2)cc1	-12.7	8.5	-1.8	28.3*	-3.8	-7.1
Cc1ccc(S(=O)(=O)N2C[C@@H](C)[C@]3(C2)[C@H](O)[C@H](OC(=O)NC2CC2)C[C@H]2C(=O)N(c4ccccc4)C(=O)[C@H]23)cc1	-2.0	-6.2	-0.6	-5.8	-4.4	2.5
COc1ccccc1CC(NC(C)=O)C(=O)NC1CCN(S(=O)(=O)c2ccccc2)CC1 (stereo unspecified)	-6.6	-2.9	-2.6	23.6	-5.1	-1.8
Cc1sc(NC(=S)NC(=O)c2ccco2)c(C(N)=O)c1C	-18.9	9.3	0.9	31.4*	-4.9	-7.4
Cc1ccc(C)c(NC(=O)Cc2coc3cc4c(cc23)CCC4)c1	0.1	8.0	-1.6	2.1	-2.5	27.8*
CCN(CC)CCN(C)C(=O)c1[nH]c(C(F)(F)F)nc1-c1ccccc1	-2.2	-25.6	0.1	-7.6	2.0	9.4
